6 compounds from ChEMBL document CHEMBL3351543, “Novel Type of Prodrug Activation through a Long-Range O,N-Acyl Transfer: A Case of Water-Soluble CREB Inhibitor” (ACS Med Chem Lett, 2014) can be followed below.

Molecules are shown by their SMILES.

Data set [1] in a line: Inhibition of CREB (unknown origin) assessed as reduction in KIX-KID interaction after 20 to 24 hrs by renilla luciferase complementation assay. More on the design: species or system Homo sapiens. The method, boiled down:
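In vitro Renilla luciferase complementation assay of KIX–KID interaction, run at 4 °C. Highest concentration tested 50 μM. IC50 given as mean ± SD of at least two independent experiments.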

The nature of data set [2]: Inhibition of CREB (unknown origin) expressed in HEK293T cells assessed as reduction in CREB-mediated gene tanscription after 5 hrs by luciferase reporter gene assay. Type of data set: cell-based. The conditions noted are these: Homo sapiens, HEK-293T. A digest of the protocol: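 CREB-Renilla luciferase reporter assay in living HEK 293T cells measuring CREB-mediated gene transcription. Highest concentration tested 50 μM. IC50 given as mean ± SD of at least two independent experiments.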
Background: A reporter such as luciferase makes a cellular process visible.

The next data set relates to A549. Kind of data set: Growth inhibition of human A549 cells after 72 hrs by MTT assay. Type of data set: functional, cell-based. The conditions noted are these: A549, 72 h. A digest of the protocol:
(§1)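 Cancer cells exposed to compounds for 72 h; growth measured by MTT assay. GI50 is the concentration giving 50% growth inhibition, highest concentration tested 100 μM. Mean ± SD of at least two independent experiments.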
A general note: Formazan colour is commonly taken as a measure of viable cells.

A further data set has as its system MCF7. Kind of data set: Growth inhibition of human MCF7 cells after 72 hrs by MTT assay. It counts as functional. The note with it: MCF7, 72 h. The method, boiled down: as §1
Another data set has as its system MDA-MB-231. Kind of data set: Growth inhibition of human MDA-MB-231 cells after 72 hrs by MTT assay. The conditions noted are these: MDA-MB-231, 72 h. Type of data set: functional. A digest of the protocol: as §1
A further data set relates to MDA-MB-468. Kind of data set: Growth inhibition of human MDA-MB-468 cells after 72 hrs by MTT assay. Type of data set: functional. The note with it: MDA-MB-468, 72 h. The method, boiled down:
as §1

Data set [3] can be described thus: Aqueous solubility in water. It counts as physicochemical.
A short description of data set [4]: Half life in Dulbecco's Modified eagle medium at pH 7.7 containing 10% fetal bovine serum. Type of data set: ADME. The conditions noted are these: cattle, Dulbecco's Modified Eagle medium with 10% fetal bovine serum. The method, boiled down:
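Compound incubated at 37 °C in DMEM with 10% FBS. At set times an aliquot was mixed with 9 volumes of acetonitrile to precipitate protein, and the supernatant was analysed by RP-HPLC with UV detection at 254 nm against an internal standard.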

Data set [5] can be described thus: Half life in PBS buffer at pH 7.4 by RP-HPLC method. Type of data set: ADME. A digest of the protocol: (§2)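 Compound incubated in PBS at room temperature at pH 7.40, 6.98, 6.48 or 6.01. Aliquots taken at set times were analysed by RP-HPLC, and percent parent remaining was quantified per chromatogram. Data fitted to first-order kinetics to derive t1/2; mean ± SD of two independent experiments.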

Data set [6] in a line: Half life in PBS buffer at pH 6.98 by RP-HPLC method. It counts as ADME. A digest of the protocol:
as §2

The nature of data set [7]: Half life in PBS buffer at pH 6.48 by RP-HPLC method. Type of data set: ADME. A digest of the protocol: as §2
Data set [8] can be described thus: Half life in PBS buffer at pH 6.01 by RP-HPLC method. Type of data set: ADME. The method, boiled down: as §2
The subject of another data set is HEK-293T. Kind of data set: Inhibition of CREB in HEK293T cells assessed as reduction in forskolin-induced NR4A2 mRNA expression at 2.5 uM pre-incubated for 1 hrs before forskolin stimulation for 45 mins by RT-PCR method. It counts as cell-based. The conditions noted are these: Homo sapiens. The method, boiled down: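 HEK 293T cells pretreated with compounds for 1 h, then forskolin added for a further 45 min. Endogenous NR4A2 mRNA quantified by qRT-PCR as relative level; significance by Student's t test.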

Data set [9] is described as follows: Half life in PBS buffer at pH 7.4 at 4 degC by RP-HPLC method. It counts as ADME.
A short description of data set [10]: Retention time of the compound by HPLC method. It counts as physicochemical.
Data set [11] can be described thus: Drug level in PBS buffer treated with 2-(3-(3-Aminopropoxy)-2-naphthamido)-5-chlorophenyl 3-(3-Aminopropoxy)-2-naphthoate dihydrochloride at room temperature assessed as compound formation. It counts as physicochemical. A digest of the protocol: as §2

The term IC50 denotes the concentration needed to halve the response being measured. The term GI50 denotes the concentration at which growth is held to half of that of the control. Turning to `NCCCOc1cc2ccccc2cc1C(=O)Nc1ccc(Cl)cc1O`, the IC50 is above 50 µM in data set [1], 26200 nM in data set [2] and 2730 nM with A549. The GI50 in the data set with MCF7 is 1850 nM; with MDA-MB-231, 2190 nM; in the data set on MDA-MB-468 it was 1200 nM.

One may read the solubility as the concentration that dissolves in the medium under given conditions. A low value points to a poorly soluble substance. The half-life is the time needed for the level to fall by half in the phase considered. Low readings indicate fast loss, high ones slow loss. Turning to `Cl.NCCCOc1cc2ccccc2cc1C(=O)Nc1ccc(Cl)cc1OC(=O)c1cc2ccccc2cc1OCCCN`, the IC50 in data set [1] worked out at 4.4 µM; in data set [2] it was 2270 nM; in the data set on A549, 590 nM. The GI50 in the data set on MDA-MB-231 was determined as 1300 nM; with MDA-MB-468, 330 nM. In data set [3], this compound yielded a solubility above 100000 µg/mL. The half-life in data set [4] is below 5 min; in [5], 27.3 min; in data set [6] it was 37.7 min; in [7], 115 min; in data set [8] it was 448 min; in data set [9], 1440 min. The fold change (FC) with HEK-293T stood at 10.

For the compound `COc1cc2ccccc2cc1C(=O)Nc1ccc(Cl)cc1O`, the figures for the IC50 (in [1]; in [2]; in the data set with A549) were above 50 µM, above 50000 nM and above 100000 nM, respectively. The GI50 in the data set with MCF7, with MDA-MB-231 and with MDA-MB-468 was above 100000 nM throughout.

`Cl.NCCCOc1cc2ccccc2cc1C(=O)NCCCOc1cc2ccccc2cc1C(=O)Nc1ccc(Cl)cc1O`: the IC50 in data set [1] turned out to be 19.7 µM; in data set [2], 2220 nM; in the data set with A549, 290 nM. For the same compound, the figures for the concentration for 50% growth inhibition (GI50) in the data set on MCF7, in the data set with MDA-MB-231 and in the data set with MDA-MB-468 were 140 nM, 370 nM and 220 nM, respectively. This compound yielded a solubility in data set [3] of 120 µg/mL. The compound also had a Retention_time in data set [10] of 12.2 min. In addition, in [11], the Drug metabolism entry is listed as “metabolite_detected”. The fold change (FC) in the data set with HEK-293T was 10.

As to `O=C(Nc1ccc(Cl)cc1)c1cc2ccccc2cc1O`, the IC50 is 2.9 µM in data set [1], 2290 nM in data set [2] and 2900 nM with A549. The figures for the GI50 in the data set on MCF7, with MDA-MB-231 and in the data set with MDA-MB-468 were 2810 nM, 2350 nM and 1460 nM, respectively.

As to `COc1cc2ccccc2cc1C(=O)Nc1ccc(Cl)cc1OC(=O)c1cc2ccccc2cc1OC`, the figures for the IC50 (in data set [1]; in [2]; in the data set with A549) were 0.17 µM, 1950 nM and 8780 nM, respectively. Further, the figures for the GI50 with MDA-MB-231 and in the data set with MDA-MB-468 were 23500 nM and 8110 nM, respectively. The compound further had a solubility in [3] below 100 µg/mL. The half-life in data set [4] is 1200 min.
